Tests used:
[1] = tested on: p-AKT (S473) in PRP; assay: p-AKT in platelet-rich plasma by Meso Scale Discovery immunoassay; assay type: in vivo, human
[2] = tested on: m-TORC1/2; conditions: ATP competitive m-TORC1/2 inhibitor; cited from earlier work
[3] = tested on: MCF7 xenograft models; assay: MCF7 xenograft growth inhibition; assay type: in vivo
[4] = tested on: p-S6; assay: p-S6 immunohistochemistry in pre- and post-treatment tumor biopsies; assay type: in vivo, human; conditions: 50 mg BD, post-treatment vs pre-treatment, mean H score
Outline: (§1)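 Paired tumor biopsies taken before treatment and on days 8-15 of continuous oral twice-daily dosing, in a subset of expansion-cohort patients with advanced solid tumors. Patients fasted (water allowed) 2 h before and 1 h after each dose. Markers were scored by immunohistochemistry on post-treatment versus pre-treatment samples.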

[5] = tested on: p-AKT; assay: p-AKT immunohistochemistry in pre- and post-treatment tumor biopsies; assay type: in vivo, human; conditions: 50 mg BD
Outline: as §1

[6] = tested on: CYP isozymes; assay: metabolism in human hepatocytes and heterologously expressed CYP isozymes; assay type: in vitro ADME
[7] = tested on: SUVmax of tumors; assay: FDG PET scans at baseline and day 8; assay type: in vivo, human; conditions: Part B, 50 mg BD, paired FDG PET scans
[8] = tested on: p-4EBP1 in PBMNCs; assay: p-4EBP1 in peripheral blood mononuclear cells by flow cytometry; assay type: in vivo, human
[9] = 50 mg, 24 hours (12 hours after the 2nd BD dose)

With `CNC(=O)c1cccc(-c2ccc3c(N4CCOC[C@@H]4C)nc(N4CCOC[C@@H]4C)nc3n2)c1` [AZD2014] the “mean % change from baseline in p-AKT” value [1, 9] was −2%, the “mean % change from baseline in p-AKT” value ([1]; single 50 mg dose, 6-8 hours) was −37% and the “mean % change from baseline in p-AKT” value ([1]; single 50 mg dose, 2 hours) was −62%. For the same compound, the IC50 [2] was 2.81 nM, the “total growth inhibition (TGI)” value ([3]; 4500 nM.h free weekly AUC) was > 70% and the “total growth inhibition (TGI)” value ([3]; 17000 nM.h free weekly AUC) was ≥ 100%. The “evaluable paired biopsy samples with a reduction of p-S6 levels” value [4] was 8/8, the “induction of phosphorylation of AKT in post-treatment biopsies” value [5] was “no instances of induction of phosphorylation of AKT were seen” and the “paired biopsy samples with a reduction of p-AKT levels” value ([5]; post-treatment vs pre-treatment, mean H score) was 3/4. The “metabolising CYP isozymes” value [6] was “primarily metabolised by CYP 3A5 and 2C8 with some contribution from 3A4”, the “patients attaining a partial response (30% reduction in SUVmax)” value [7] was 3/11 and the “patients with a reduction of SUVmax” value [7] was 8/11. For the same compound, the “mean % change from baseline in p-4EBP1” value [8, 9] was −21% and the “mean % change from baseline in p-4EBP1” value ([8]; single 50 mg dose, 6-8 hours) was ~−41%.
